Measurements reported in ChEMBL document CHEMBL4359823, “Switching on the activity of 1,5-diaryl-pyrrole derivatives against drug-resistant ESKAPE bacteria: Structure-activity relationships and mode of action studies” (Eur J Med Chem, 2019).
Values after ≈ are worked out from the molar mass of the structure shown. Active and inactive are the calls of the source. No cut-off for these calls is given here.

What was measured:
Enterococcus faecalis [1] = assay: Antibacterial activity against vancomycin resistant Enterococcus faecalis NCTC12201 measured after overnight incubation by microbroth dilution method; format: functional
Outline: (§1)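 Microbroth dilution: DMSO stocks diluted in water, 2-fold series. Overnight TSB cultures back-diluted to OD 0.01 and mixed 1:1 with compound. Incubated overnight at 37 °C; MIC taken as lowest concentration without visible growth (<0.1 OD600). Run in duplicate; matching DMSO levels checked for effect on growth.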

Staphylococcus aureus [2] = assay: Antibacterial activity against methicillin sensitive Staphylococcus aureus NCTC 6571 measured after overnight incubation by microbroth dilution method; format: functional; outline: as §1
Pseudomonas aeruginosa [3] = assay: Antibacterial activity against Pseudomonas aeruginosa NCTC13437 measured after overnight incubation in presence of polymyxin B nonapeptide by microbroth dilution method; format: functional
Staphylococcus aureus [4] = assay: Antibacterial activity against methicillin resistant Staphylococcus aureus NCTC13616 measured after overnight incubation by microbroth dilution method; format: functional; outline: as §1
Pseudomonas aeruginosa [5] = assay: Antibacterial activity against Pseudomonas aeruginosa PAO1 measured after overnight incubation in presence of polymyxin B nonapeptide by microbroth dilution method; format: functional
Enterococcus faecalis [6] = assay: Antibacterial activity against vancomycin sensitive Enterococcus faecalis NCTC775 measured after overnight incubation by microbroth dilution method; format: functional; outline: as §1
Acinetobacter baumannii [7] = assay: Antibacterial activity against Acinetobacter baumannii AYE measured after overnight incubation by microbroth dilution method; format: functional
Outline: (§2)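 Microbroth dilution MIC. Compound DMSO stocks were diluted in water as a 2-fold series. Overnight TSB cultures were back-diluted to OD 0.01 and mixed 1:1 with compound. Plates were incubated overnight at 37 °C. MIC was the lowest concentration without visible growth (<0.1 OD600), run in duplicate.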

Klebsiella pneumoniae [8] = assay: Antibacterial activity against Klebsiella pneumoniae M6 measured after overnight incubation by microbroth dilution method; format: functional; outline: as §2
Klebsiella pneumoniae [9] = assay: Antibacterial activity against Klebsiella pneumoniae NCTC13368 measured after overnight incubation in presence of polymyxin B nonapeptide by microbroth dilution method; format: functional
Pseudomonas aeruginosa [10] = assay: Antibacterial activity against Pseudomonas aeruginosa NCTC13437 measured after overnight incubation by microbroth dilution method; format: functional; outline: as §2
Klebsiella pneumoniae [11] = assay: Antibacterial activity against Klebsiella pneumoniae M6 measured after overnight incubation in presence of polymyxin B nonapeptide by microbroth dilution method; format: functional
Acinetobacter baumannii [12] = assay: Antibacterial activity against Acinetobacter baumannii ATCC 17978 measured after overnight incubation in presence of polymyxin B nonapeptide by microbroth dilution method; format: functional
Staphylococcus aureus [13] = assay: Antibacterial activity against methicillin resistant Staphylococcus aureus NCTC13277 measured after overnight incubation by microbroth dilution method; format: functional; outline: as §1
Escherichia coli [14] = assay: Antibacterial activity against Escherichia coli NCTC12923 measured after overnight incubation by microbroth dilution method; format: functional; outline: as §2
Pseudomonas aeruginosa [15] = assay: Antibacterial activity against Pseudomonas aeruginosa PAO1 measured after overnight incubation by microbroth dilution method; format: functional; outline: as §2
Klebsiella pneumoniae [16] = assay: Antibacterial activity against Klebsiella pneumoniae NCTC13368 measured after overnight incubation by microbroth dilution method; format: functional; outline: as §2
Acinetobacter baumannii [17] = assay: Antibacterial activity against Acinetobacter baumannii ATCC 17978 measured after overnight incubation by microbroth dilution method; format: functional; outline: as §2
Acinetobacter baumannii [18] = assay: Antibacterial activity against Acinetobacter baumannii AYE measured after overnight incubation in presence of polymyxin B nonapeptide by microbroth dilution method; format: functional
Enterococcus faecalis [19] = assay: Antibacterial activity against vancomycin resistant Enterococcus faecalis NCTC12204 measured after overnight incubation by microbroth dilution method; format: functional; outline: as §1
Enterococcus faecium = assay: Antibacterial activity against Enterococcus faecium NCTC12204 assessed as generation of drug resistance at 2 times MIC measured after 48 hrs by agar-based microbroth dilution method
Pseudomonas aeruginosa [20] = assay: Antibacterial activity against Pseudomonas aeruginosa PAO1 measured after overnight incubation in presence of phenylalanine arginine beta-naphthylamide by microbroth dilution method; format: functional; outline: as §2
Pseudomonas aeruginosa [21] = assay: Antibacterial activity against Pseudomonas aeruginosa NCTC13437 measured after overnight incubation in presence of phenylalanine arginine beta-naphthylamide by microbroth dilution method; format: functional; outline: as §2
Acinetobacter baumannii [22] = assay: Antibacterial activity against Acinetobacter baumannii AYE measured after overnight incubation in presence of phenylalanine arginine beta-naphthylamide by microbroth dilution method; format: functional; outline: as §2
Klebsiella pneumoniae [23] = assay: Antibacterial activity against Klebsiella pneumoniae M6 measured after overnight incubation in presence of phenylalanine arginine beta-naphthylamide by microbroth dilution method; format: functional; outline: as §2
HeLa = assay: Cytotoxicity again human HeLa cells measured after 24 hrs by XTT assay; format: cell-based
Outline: (§3)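 Cells were grown in EMEM with glutamine, 10% FBS and non-essential amino acids at 37 °C, 10% CO2. Seeding was 1 x 10^5 cells/mL (HEK293) or 4 x 10^4 cells/mL (HeLa), then 24 h adherence. Doubling compound dilutions were applied for 24 h. XTT/PMS was added for 4 h in the dark, with absorbance read at 450 nm. Untreated cells were the 100% control and water-treated cells the 0% control; IC50 was fitted.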

[24] = Inhibition of Staphylococcus aureus DNA gyrase subunit A2B2 using relaxed pBR322 DNA as substrate measured after 30 mins in presence of ATP by ethidium bromide-based gel electrophoresis
Outline: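 Supercoiling assay with S. aureus wild-type or S84L gyrase and relaxed pBR322, with or without varying compound, at 37 °C for 30 min. The reaction was stopped with STEB and extracted with chloroform:isoamyl alcohol (24:1). The aqueous phase was run on a 1% agarose gel and the supercoiled band quantified. IC50 came from at least three independent replicates.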

DNA gyrase = DNA gyrase (Staphylococcus aureus, UniProt P0A0K8+P20831, S84L); assay: Inhibition of Staphylococcus aureus DNA gyrase S84L mutant; format: protein-complex assay
Topoisomerase IV = Topoisomerase IV (Staphylococcus aureus, UniProt P0C1S7+P0C1U9); assay: Inhibition of Staphylococcus aureus topoisomerase-4 expressed in Escherichia coli assessed as relaxation of pBR322 substrate measured after 30 mins by agarose gel electrophoresis
HEK293 = assay: Cytotoxicity again human HEK293 cells measured after 24 hrs by XTT assay; format: cell-based; details: HEK293, 24 h; outline: as §3
Acinetobacter baumannii [25] = assay: Antibacterial activity against Acinetobacter baumannii ATCC 17978 measured after overnight incubation in presence of phenylalanine arginine beta-naphthylamide by microbroth dilution method; format: functional; outline: as §2
Enterococcus faecalis [26] = assay: Bacteriostatic activity against vancomycin resistant Enterococcus feacalis NCTC12204 at 4 times MIC measured at 0 to 24 hrs by time kill assay
Klebsiella pneumoniae [27] = assay: Antibacterial activity against Klebsiella pneumoniae NCTC13368 measured after overnight incubation in presence of phenylalanine arginine beta-naphthylamide by microbroth dilution method; format: functional; outline: as §2
Staphylococcus aureus [28] = assay: Antibacterial activity against Staphylococcus aureus NCTC13616 assessed as generation of drug resistance at 2 times MIC measured after 48 hrs by agar-based microbroth dilution method; format: functional
Outline: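 Agar method: exponentially growing bacteria, in known numbers, plated on agar with doubling compound concentrations at and above the MIC; incubated 48 hours. Colonies growing above the MIC were picked and re-tested by microbroth MIC for raised resistance. Resistance frequency reported at 2xMIC.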

Escherichia coli [29] = assay: Antibacterial activity against Escherichia coli NCTC12923 measured after overnight incubation in presence of phenylalanine arginine beta-naphthylamide by microbroth dilution method; format: functional; outline: as §2
Staphylococcus aureus [30] = assay: Bacteriostatic activity against methicillin resistant Staphylococcus aureus NCTC13616 at 4 times MIC measured at 0 to 24 hrs by time kill assay
Escherichia coli [31] = assay: Antibacterial activity against Escherichia coli NCTC12923 measured after overnight incubation in presence of polymyxin B nonapeptide by microbroth dilution method; format: functional

Q: Which results are given for `Cc1c(CNC2CCCCC2)cc(-c2ccc(Cl)cc2)n1-c1ccc(Cl)cc1`?
A: MIC (Enterococcus faecalis [1]): 4 µg/mL (≈ 9.68 µM); MIC (Staphylococcus aureus [2]): 4 µg/mL (≈ 9.68 µM); MIC (Pseudomonas aeruginosa [3]): 32 µg/mL; MIC (Staphylococcus aureus [4]): 4 µg/mL (≈ 9.68 µM); MIC (Pseudomonas aeruginosa [5]): > 128 µg/mL; MIC (Enterococcus faecalis [6]): 4 µg/mL (≈ 9.68 µM); MIC (Acinetobacter baumannii [7]): 128 µg/mL (≈ 310 µM); MIC (Klebsiella pneumoniae [8]): > 128 µg/mL; MIC (Klebsiella pneumoniae [9]): > 128 µg/mL; MIC (Pseudomonas aeruginosa [10]): > 128 µg/mL; MIC (Klebsiella pneumoniae [11]): 64 µg/mL; MIC (Acinetobacter baumannii [12]): 4 µg/mL; MIC (Staphylococcus aureus [13]): 4 µg/mL (≈ 9.68 µM); MIC (Escherichia coli [14]): > 128 µg/mL; MIC (Pseudomonas aeruginosa [15]): > 128 µg/mL; MIC (Klebsiella pneumoniae [16]): > 128 µg/mL; MIC (Acinetobacter baumannii [17]): 64 µg/mL (≈ 155 µM); MIC (Acinetobacter baumannii [18]): 8 µg/mL; MIC (Enterococcus faecalis [19]): 2 µg/mL (≈ 4.84 µM)

Q: For `Cc1c(CNC2CCC(NC(=N)N)CC2)cc(-c2ccc(Cl)cc2)n1-c1ccc(Cl)cc1` (stereo not given), which Activity (Enterococcus faecium) is on record?
A: The Activity was <9.4e-08.

Q: What about the MIC (Enterococcus faecalis [1]) of the same compound?
A: Its MIC is 16 µg/mL (≈ 34 µM).

Q: And the MIC (Pseudomonas aeruginosa [20])?
A: Its MIC is 128 µg/mL.

Q: And the MIC (Staphylococcus aureus [2])?
A: The MIC was 2 µg/mL (≈ 4.25 µM).

Q: And the MIC (Pseudomonas aeruginosa [21])?
A: The MIC was 64 µg/mL.

Q: What about the MIC (Acinetobacter baumannii [22]) of the same compound?
A: The MIC was 64 µg/mL.

Q: And the MIC (Pseudomonas aeruginosa [3])?
A: The MIC was 16 µg/mL.

Q: And the MIC (Klebsiella pneumoniae [23])?
A: Its MIC is 64 µg/mL.

Q: And the MIC (Staphylococcus aureus [4])?
A: Its MIC is 2 to 4 µg/mL (≈ 4.25 to 8.5 µM).

Q: And the MIC (Pseudomonas aeruginosa [5])?
A: Its MIC is 128 µg/mL.

Q: And the MIC (Enterococcus faecalis [6])?
A: Its MIC is 8 µg/mL (≈ 17 µM).

Q: And the IC50 (HeLa)?
A: Its IC50 is 11.7 to 18.9 µg/mL (≈ 24.8 to 40.2 µM).

Q: And the IC50 [24]?
A: Its IC50 is 7.48 µg/mL.

Q: And the MIC (Acinetobacter baumannii [7])?
A: Its MIC is 64 to 128 µg/mL (≈ 136 to 272 µM).

Q: What about the MIC (Klebsiella pneumoniae [8]) of the same compound?
A: Its MIC is 32 µg/mL (≈ 68 µM).

Q: What about the MIC (Klebsiella pneumoniae [9]) of the same compound?
A: The MIC was 128 µg/mL.

Q: What about the MIC (Pseudomonas aeruginosa [10]) of the same compound?
A: The MIC was 16 µg/mL (≈ 34 µM).

Q: What about the IC50 (DNA gyrase) of the same compound?
A: Its IC50 is 15.4 µM.

Q: What about the IC50 (Topoisomerase IV) of the same compound?
A: Its IC50 is 61.2 µM.

Q: And the IC50 (HEK293)?
A: Its IC50 is 11.7 to 18.9 µg/mL (≈ 24.8 to 40.2 µM).

Q: And the MIC (Klebsiella pneumoniae [11])?
A: The MIC was 64 µg/mL.

Q: And the MIC (Acinetobacter baumannii [12])?
A: The MIC was 16 µg/mL.

Q: And the MIC (Staphylococcus aureus [13])?
A: Its MIC is 4 µg/mL (≈ 8.5 µM).

Q: And the MIC (Acinetobacter baumannii [25])?
A: Its MIC is 16 µg/mL.

Q: And the MIC (Escherichia coli [14])?
A: The MIC was 8 µg/mL (≈ 17 µM).

Q: And the MIC (Pseudomonas aeruginosa [15])?
A: Its MIC is 128 µg/mL (≈ 272 µM).

Q: And the MIC (Klebsiella pneumoniae [16])?
A: Its MIC is 128 µg/mL (≈ 272 µM).

Q: What about the Activity (Enterococcus faecalis [26]) of the same compound?
A: Its Activity is “Active”.

Q: What about the MIC (Klebsiella pneumoniae [27]) of the same compound?
A: Its MIC is 128 µg/mL.

Q: What about the Activity (Staphylococcus aureus [28]) of the same compound?
A: Its Activity is <7.6e-08.

Q: What about the MIC (Acinetobacter baumannii [17]) of the same compound?
A: The MIC was 16 µg/mL (≈ 34 µM).

Q: What about the MIC (Acinetobacter baumannii [18]) of the same compound?
A: The MIC was 32 µg/mL.

Q: And the MIC (Enterococcus faecalis [19])?
A: The MIC was 4 µg/mL (≈ 8.5 µM).

Q: What about the MIC (Escherichia coli [29]) of the same compound?
A: The MIC was 8 µg/mL.

Q: And the Activity (Staphylococcus aureus [30])?
A: Its Activity is “Active”.

Q: What about the MIC (Escherichia coli [31]) of the same compound?
A: Its MIC is 4 µg/mL.
